Assay outcomes from PubChem.
Lmaj promast = inhibitors of Leishmania major promastigote growth. Leishmania major promastigotes, resazurin fluorescence viability. inhibition, % at 10 µM. actives 9% (n = 200,000). AID 1063; in the data active means inhibition above about 50%;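 further: promastigotes grown with compound for 44 hours at 28 °C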
bCat KO growth = beta-catenin-lacking colon tumor cell growth suppression; actives 1.5% (n = 140,000); HCT116 beta-catenin knockout viability, CellTiter-Glo, 60 h; active compounds read low; viability, % at 10 µM;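 active means viability at or under a set limit, the compound median less 4 SD, cut at about 6% in these data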;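 further: 0% = Hyamine 1622 control at 20 µM and 100% = untreated cell control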
HCT116 PTEN-null = PTEN-deleted cell growth suppression; HCT116 PTEN-null viability, CellTiter-Glo, 60 h; active compounds read low; viability, % at 10 µM; actives 1.2% (n = 140,000); AID 827;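 active means viability at or below a set limit, 4 SD under the median of all tested compounds, cut at about 3.7% in these data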;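 further: PTEN knockout HCT116 line with beta catenin targeted HCT116 as companion control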
Dynein transport = dynein cargo transport inhibition. 3617.4 mouse cells, GR-EGFP nuclear translocation imaging; test concentration mostly 20 µM; stimulated with dexamethasone, 1 µM; active compounds read low. z-score, hits read low. actives 0.47% (n = 220,000);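 active means plate z-score of nuclear minus cytoplasmic receptor signal below a set negative limit, without overly bright fluorescence or cell loss, cut at about -3.5 in these data, passing the limit was not always enough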;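 further: z-score of nuclear minus cytoplasmic ring GR-EGFP intensity difference per well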
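medium = tetracycline-free induction medium containing charcoal-stripped FBS | probe or stimulus = dexamethasone, 1.0 µM final | timing = 48 h induction, then 1 h compound, then 30 min agonist, 37 °C | detection = automated 10x imaging of fixed Hoechst-stained cells | read-out basis = nuclear versus cytoplasmic GR-EGFP signal, averaged per well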
Autophagy mod = alters autophagy in cells | calls only at 10 µM (by protocol) | actives 0.98% (n = 190,000) | MEF GFP-LC3 puncta imaging; test concentration mostly 10 µM | AID 463193;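 active means percentage of spot-positive cells more than 3 SD above its plate mean, without a fluorescence outlier flag or 80% toxicity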;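 further: spot-positive cell cutoff set from DMSO-treated cells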
Active calls of the source: *; i = inactive; nt = no result given; + = active, no number. The list is not random: actives were taken first. Their share in the collection is about 9.2%.

SMILES	Lmaj promast	bCat KO growth	HCT116 PTEN-null	Dynein transport	Autophagy mod
CC(=O)NC(c1cccc([N+](=O)[O-])c1)c1c(OC(C)=O)ccc2ccccc12 (centres undefined)	71*	97	89	1.4	i
Oc1c(C(c2ccccc2Cl)N2CCCC2)ccc2cccnc12 (centres undefined)	100*	nt	nt	0.41	i
CCc1ccc(CN(C)C(=O)CCc2nc3ccccc3n(-c3ccc(OC)cc3)c2=O)cc1	49	nt	nt	2.6	i
CC(=O)Nc1ccc(C(=O)OCc2ccc(Cl)c(Cl)c2)cc1	62*	96	104	-0.68	i
COc1ccc(OC)c(Nc2nc(-c3sc(C)nc3C)cs2)c1	21	94	76	1.5	i
CCOC(=O)c1c(CN(C)C)n(C)c2ccc(OC(C)=O)cc12	67*	81	83	-0.5	i
Cc1ncc(CO)c(/C=N/NC(=O)c2ccc(Br)cc2)c1O	98*	15	10	-0.47	i
CC(=O)c1c(C)oc2ccc(N(C(C)=O)S(=O)(=O)c3ccc(Cl)c([N+](=O)[O-])c3)cc12	0	32	43	-1.4	i
O=C(CNc1ccc2ccccc2c1)N/N=C/c1ccc([N+](=O)[O-])o1	100*	20	8	1.3	i
Cc1ccc(NS(=O)(=O)c2cc(C(=O)NCCSc3ccc(C)cc3)ccc2C)cc1	100*	34	31	1	i
CC(=O)c1c(C)oc2c1C(=O)c1ccccc1C2=O	9	2.6*	1.9*	-0.44	i
C=C(C)C1CC=C(CN2CCC(C(=O)OCC)CC2)CC1 (centres undefined)	95*	92	87	2.5	i
Cc1ccc(C(=O)N2CCN3C(=O)c4ccccc4C23c2ccccc2)cc1 (centres undefined)	54*	nt	nt	2.8	i
CCC(C)NC(=O)NC(=O)N(C1CCCCC1)S(C)(=O)=O (centres undefined)	-9	103	103	0.52	i
CN(C)c1ccc(C(c2ccc(N(C)C)cc2)c2ccc([N+](=O)[O-])cc2)cc1	nt	nt	nt	-0.55	nt
CCOc1cc(CNc2ccc(Br)cc2)cc(Br)c1OCC(=O)NC(C)(C)C	5	54	55	1	i
O=C(Nc1nc2ccccc2[nH]1)C1CCCC1	21	nt	nt	-0.47	i
COc1ccc(N2CCN(C(CNC(C)=O)c3ccco3)CC2)cc1 (centres undefined)	1	nt	nt	0.8	i
CCOC(=O)c1sc(S(C)(=O)=O)c2c1CCc1conc1-2	nt	nt	nt	0.58	nt
CC1(C)CC(=O)C=C(NCCc2c[nH]c3ccccc23)C1	nt	nt	nt	-0.098	nt
Cc1cn(C(=O)c2ccccc2)c(=S)n1-c1ccc(Cl)cc1	85*	70	78	0.32	i
COC(=O)COc1c(Cl)cc(Cl)c2ccc(C)nc12	-8	nt	nt	-0.15	i
Cc1ccsc1CNC12CC3CC(CC(C3)C1)C2	3	nt	nt	-0.96	i
CNc1ccc(C(O)(C(F)(F)F)C(F)(F)F)cc1C(O)(C(F)(F)F)C(F)(F)F	98*	100	91	-0.36	i
Cc1ccc(C(C)C)c(OCC(O)CN2CC(C)OC(C)C2)c1 (centres undefined)	95*	73	69	0.75	i
SMILES	Lmaj promast	bCat KO growth	HCT116 PTEN-null	Dynein transport	Autophagy mod
CCCCNC(=O)/C=C/c1ccc(OC)c(Br)c1	-2	85	91	-0.57	i
O=C(Nc1ccc2c(c1)OCCO2)c1cc2sccc2n1Cc1ccccc1	47	42	39	-1.5	i
O=[N+]([O-])c1ccccc1N/N=C/c1c[nH]c2ccccc12	1	76	83	-0.68	i
Fc1ccccc1OCCCCCN1CCCC1	72*	20	19	-1.2	i
CC(C)NCCOCCOc1ccc(Cl)cc1Br	95*	63	71	0.49	i
O=[N+]([O-])c1ccc(Cl)c(CN2CCC(O)CC2)c1	62*	99	98	-0.018	i
COC(=O)c1[nH]c2ccccc2c1NC(=O)CN1CC(C)OC(C)C1 (centres undefined)	-2	92	100	-0.74	i
CC1(C)CC(O)(CNCc2ccc3c(c2)OCO3)CCO1 (centres undefined)	75*	108	101	-0.43	i
COc1ccc(-c2nc(=S)c3c([nH]2)Oc2ccc(C)cc2C3)cc1O	97*	97	88	2.5	i
Cc1ccc(C(OCC(O)CNC(C)c2ccccc2)c2ccccc2)cc1 (centres undefined)	77*	nt	nt	-0.45	i
CC(C)(C)n1nnnc1C(c1cccnc1)N1CCN(c2ccccn2)CC1 (centres undefined)	81*	nt	nt	0.24	i
CCC(c1nnnn1CCc1ccccc1)N(Cc1ccco1)Cc1cc2cccc(C)c2[nH]c1=O (centres undefined)	99*	60	50	-0.68	i
COc1ccc(Nc2cccc(Cl)c2)c(C(=O)O)c1	51*	100	96	0.062	i
